Data taken from ChEMBL document CHEMBL1139961, “Synthesis and evaluation of isoxazole derivatives as lysophosphatidic acid (LPA) antagonists” (Bioorg Med Chem Lett, 2007).

Legend:
[1] = molecular target: Lysophosphatidic acid receptor 1 (Homo sapiens, UniProt Q92633); experiment: Antagonist activity at human recombinant LPA1 receptor expressed in CHOK1 cells assessed as inhibition of lysophosphatidic acid-induced intracellular calcium influx; assay type: functional, cell-based, CHO-K1
Method in brief: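 LPA1-transfected CHO-K1 cells grown in aMEM/F12 with 400 µg/ml Zeocin and 7% FBS. Loaded with Fluo-3 AM in 20 mM Hepes/HBSS/2.5 mM probenecid, 1 h, 37 °C. Washed, resuspended with 0.1% BSA, 24,000 cells/well. FLIPR fluorescence (ex 488/em 540 nm) read before and after compound addition, with or without 1 µM LPA. IC50 is the mean of at least two runs.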

[2] = molecular target: Lysophosphatidic acid receptor 1 (Rattus norvegicus, UniProt P61794); experiment: Antagonist activity at LPA1 receptor in rat hepatic stellate cells assessed as inhibition of lysophosphatidic acid-induced intracellular calcium influx; assay type: functional, cell-based
Sequence of Lysophosphatidic acid receptor 1 (Rattus norvegicus, UniProt P61794) (P61794 whole entry): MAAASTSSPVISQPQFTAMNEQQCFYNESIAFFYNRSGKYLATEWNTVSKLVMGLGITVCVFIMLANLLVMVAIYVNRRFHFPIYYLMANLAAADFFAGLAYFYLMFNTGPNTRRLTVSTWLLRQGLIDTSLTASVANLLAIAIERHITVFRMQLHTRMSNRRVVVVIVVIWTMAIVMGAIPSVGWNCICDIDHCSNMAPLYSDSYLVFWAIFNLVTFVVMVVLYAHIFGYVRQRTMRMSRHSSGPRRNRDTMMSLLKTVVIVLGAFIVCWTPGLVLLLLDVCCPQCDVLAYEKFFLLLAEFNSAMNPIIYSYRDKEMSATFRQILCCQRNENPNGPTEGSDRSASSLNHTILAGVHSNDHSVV
Method in brief: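 Stellate cells isolated from male Wistar rat liver, seeded overnight at 24,000 cells/well. Loaded with 4 µM Fluo-3 AM in buffer (0.1% BSA, 20 mM Hepes, HBSS, 2.5 mM probenecid), 37 °C, 1 h, then FLIPR Ca2+ read. Test substance added with LPA at 5 µM final. LPA without compound = 100%, no LPA = 0%. IC50 is the mean of at least two runs.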

Sequence of Lysophosphatidic acid receptor 1 (Homo sapiens, UniProt Q92633) (Q92633 whole entry): as the sequence (P61794 whole entry) above, with A4I, S8I, Q22P, Y40H, V61I, D193E, H194N, V269I, N331S, N335T counted along it

Compound	IC50 [1] [µM]	IC50 [2] [µM]
CC(OC(=O)Nc1conc1-c1ccc(CSCCS(=O)(=O)O)cc1)c1ccccc1Cl (centres undefined)	0.43	0.074
CC(OC(=O)Nc1ccccc1-c1ccc(CSCCC(=O)O)cc1)c1ccccc1Cl (centres undefined)	> 40	> 20
CC(OC(=O)Nc1conc1-c1ccc(CCCCC(=O)O)cc1)c1ccccc1Cl (centres undefined)	0.2	0.072
CC(OC(=O)Nc1conc1-c1ccc(CCC(C)(C)CC(=O)O)cc1)c1ccccc1Cl (centres undefined)	0.37	0.12
CC(OC(=O)Nc1conc1-c1ccc(NC(=O)CCC(=O)O)cc1)c1ccccc1Cl (centres undefined)	0.14	0.073
CC(OC(=O)Nc1cnoc1-c1ccc(CSCCC(=O)O)cc1)c1ccccc1Cl (centres undefined)	0.26	0.081
CC(OC(=O)Nc1conc1-c1ccc(CSCCC(=O)O)cc1)c1ccccc1Cl (centres undefined)	0.22	0.049
CC(OC(=O)Nc1conc1-c1ccc(CCSCC(=O)O)cc1)c1ccccc1Cl (centres undefined)	0.13	0.1
CC(OC(=O)Nc1conc1-c1ccc(CSCCC(=O)O)cc1)C1=C(Cl)CCCC1 (centres undefined)	0.17	0.056
CC(OC(=O)Nc1conc1-c1ccc(CSCCC(=O)O)cc1)C1=C(Cl)CCC1 (centres undefined)	0.13	0.029
Cc1noc(-c2ccc(CSCCC(=O)O)cc2)c1NC(=O)OC(C)c1ccccc1Cl (centres undefined)	0.51	0.16
CC(OC(=O)Nc1conc1-c1ccc(CS(=O)(=O)CCC(=O)O)cc1)c1ccccc1Cl (centres undefined)	0.28	0.11
